Here are results for 96 compounds from ChEMBL document CHEMBL4513216, “Probing the Open Global Health Chemical Diversity Library for Multistage-Active Starting Points for Next-Generation Antimalarials” (ACS Infect Dis, 2020).

The data set can be described thus: Toxicity liver stage against HepG2, at 10uM. Format: cell-based. Set-up: test concentration 10 uM, cell line HepG2-A16-CD81EGFP. The note with it: human, HepG2-A16-CD81EGFP cells; read-out: INHIBITION
The method, boiled down: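 Uninfected HepG2-A16-CD81EGFP cells, 3 × 10^3 per well, 1536-well, plated on prespotted compound at 10 μM final, parasite-free screening media added to match infected plates; puromycin 10 μM positive, DMSO 0.5% negative; run in parallel with 48 h PbLuc assay at 37 °C, 5% CO2; viability by CellTiter-Glo luminescence, normalized to controls.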
For the compound `NC(=O)NC(=O)CCN1CCN(c2nccs2)CC1`, the cytotoxicity at 10 µM is -33.6%. The same measure for `O=C(c1ccc(Cl)cc1-n1cnnn1)N1CCC2(CC1)OCCO2`: 3.51%; for `COc1cccc(CC(=O)N2CCCN(c3ccnc(C)c3)CC2)c1`: -7.06%. The same measure for `CCN1CCNC(=O)C12CCN(C(=O)Cc1ccsc1)CC2`: -3.31%; for `N#Cc1ccc(OCC(O)CN2CCN(c3nccs3)CC2)cc1` (stereo unspecified): 2.06%; for `Cc1ccc(F)c(NS(=O)(=O)c2cc(C(=O)O)oc2C)c1`: -3.52%.

On to `CCN1CCC(CNC(=O)Nc2cnn(CC(N)=O)c2)C1` (stereo unspecified), for which the cytotoxicity at 10 µM worked out at 1.1%. The same measure for `CC(C)Nc1ncc(-c2ccncc2)c([C@@H]2CCCO2)n1`: 10.8%; for `CCS(=O)(=O)N1C[C@@H](Oc2ccccn2)[C@H]2OCCC[C@H]21`: 5.08%; for `CC(C)NC(=O)N1CCc2ncc(CN3CCOCC3)n2CC1`: 6.28%. As for `Nc1ncc(-c2ccc(F)cc2)c(C2CCCNC2)n1` (stereo unspecified), the figure is 0.109%; as for `Cc1c(C(=O)N(C)CC(C)O)sc2nc(C(F)(F)F)ccc12` (stereo unspecified), -0.943%. The same measure for `CCC(CO)N(Cc1cccs1)C(=O)CSC` (stereo unspecified): 4.78%; for `Cc1ccc(C(=O)Nc2ccccc2N2CCCC2)n1C`: 5.55%; for `Cc1oncc1C(=O)NCc1cc(=O)n2c(n1)CN(CC1CC1)CCC2`: -4.5%.

Consider `CC(CC(=O)Nc1ccc(C(=O)N(C)C)c(Cl)c1)n1cccc1` (stereo unspecified), for which the cytotoxicity at 10 µM was 7.07%.

Take `O=C(CCc1ccccn1)N1CCCC(n2cncn2)C1` (stereo unspecified): the cytotoxicity at 10 µM is -15.5%.

Take `CCc1nc(NS(=O)(=O)c2cc(C)ccc2F)no1`: the cytotoxicity at 10 µM was -4.71%. On to `CC(=O)N1CCN(Cc2ccccn2)CC2(CC(=O)N(C)C2)C1` (stereo unspecified), for which the cytotoxicity at 10 µM was determined as 1.23%.

`Cc1ccccc1CC(=O)N(C)C1CCN(c2ccccn2)CC1`: the cytotoxicity at 10 µM is -2.74%.

In the case of `CC1(c2[nH]ncc2C(N)=O)CCN(S(=O)(=O)c2ccccc2)CC1`, the cytotoxicity at 10 µM was -1.29%. As for `Cn1cc(S(=O)(=O)NCC(C)(O)c2ccsc2)cn1` (stereo unspecified), the figure is 22.1%. As for `Cn1cc(C(=O)N2CCN(c3ccc(F)cc3)CC2)ccc1=O`, the figure is 1.37%; as for `O=C(O)Cn1ccc(=O)c2cc(F)ccc21`, -0.0342%; as for `Cc1cccc(Cn2cc(Br)c(NS(C)(=O)=O)n2)c1`, -0.08%.

Consider `COc1ccc(NC(=O)NC(C)(C)c2noc(C)n2)cc1`, for which the cytotoxicity at 10 µM was -3.42%.

`O=C(O)c1ccc2c(CN3CCCC3)c[nH]c2c1`: the cytotoxicity at 10 µM was -2.09%. The same measure for `Cc1noc([C@H]2COC[C@H]3CN(C(=O)Cc4ccsc4)C[C@H]32)n1`: -3.26%; for `NC(=O)CN1CCC(C(=O)N2CCCC(OCc3cccnc3)C2)CC1` (stereo unspecified): -1.88%. On to `Cc1cccc(CO[C@@H]2CO[C@@]3(CCN(S(=O)(=O)N(C)C)C3)C2)n1`, for which the cytotoxicity at 10 µM came to 4.14%.

In the case of `CNC(=O)C1(CCCc2cnccn2)CCN1CCc1ccccc1` (stereo unspecified), the cytotoxicity at 10 µM is -1.23%.

Turning to `COc1cccc(CNCc2c(C)nc3sc(C)cn23)c1OC`, the cytotoxicity at 10 µM amounted to 32.8%. As for `Cc1cnn(CC2CN(CC(=O)N(C)Cc3ccccc3)CCO2)c1` (stereo unspecified), the figure is -4.35%. On to `Cc1cc2nc(-c3ccccc3)cc(NCC3CCCOC3)n2n1` (stereo unspecified), for which the cytotoxicity at 10 µM was -3.54%. The same measure for `CCOC[C@@H]1CC[C@H]2[C@H](CCN2S(=O)(=O)Cc2ccccc2)O1`: 2.84%; for `COc1ccc2c(c1)OCC(Cc1ccc(N)cn1)C2` (stereo unspecified): -1.91%; for `O=C1CCCN1CCC1CCN(C2CCCNC2)CC1` (stereo unspecified): 2.37%. As for `CC(C)CCN1CC2(CCN(C(=O)C3(C)CCCCO3)CC2)OC1=O` (stereo unspecified), the figure is -14.4%; as for `CCCS(=O)(=O)N1CCOC2(COCCN(C(C)=O)C2)C1` (stereo unspecified), 19.9%. As for `CCN(Cc1ccc(OC)c(F)c1)C(=O)c1ccc(C)[nH]c1=O`, the figure is -8.08%; as for `COc1ccc(OC)c(CN2CCc3nc4ccsc4c(=O)n3CC2)c1`, 43.5%; as for `O=C(c1cccc(F)c1)N1CCCN(Cc2cscn2)CC1`, -3.13%.

For the compound `CCn1c(N)nc2cc(C(=O)NCCc3ccccc3F)cnc21`, the cytotoxicity at 10 µM was -1.83%. In the case of `CN(CCO)Cc1nnc(C2CCN(C(=O)c3ccccc3)CC2)n1C`, the cytotoxicity at 10 µM turned out to be 1.93%. As for `Cn1cc(NS(=O)(=O)CCOc2ccc(F)cc2)cn1`, the figure is -0.77%; as for `CN1CCN(C2CCN(CCOc3cccc(F)c3)CC2)C1=O`, -2.45%. Take `Cc1noc(C)c1S(=O)(=O)N1CCc2nc(C3CCNCC3)ncc2C1`: the cytotoxicity at 10 µM is -22.9%. As for `CC(c1nc(-c2ccccc2)no1)N1CC(n2cccn2)C1` (stereo unspecified), the figure is 1.62%; as for `CCC(=O)Nc1ccc(C(C)NC(=O)COC)cc1` (stereo unspecified), -145%; as for `CCNc1ncc(C(=O)NCc2cccc(OC(F)(F)F)c2)cn1`, -2.94%. On to `CC(=O)c1cccc(S(=O)(=O)NCCNC(=O)c2snnc2C)c1`, for which the cytotoxicity at 10 µM was -0.302%. The same measure for `COc1cccc(OCC2CCCN(C(=O)c3cnc(C)nc3O)C2)c1` (stereo unspecified): -15.8%. As for `Cc1ccnc(N2CCCC(c3nccn3C(C)C)C2)n1` (stereo unspecified), the figure is -9.63%; as for `CN(C)[C@@H]1CCN(S(C)(=O)=O)[C@H]1Cc1ccccc1`, 11.7%. In the case of `N#Cc1ccc(C(=O)N2CC[C@H]3[C@@H]2CCC(=O)N3c2cccnc2)cc1`, the cytotoxicity at 10 µM is 1.77%. On to `Cc1cccc(C)c1Nc1noc2c1CN(C(=O)c1cn(C)cn1)CC2`, for which the cytotoxicity at 10 µM stood at 12.9%. Turning to `Cc1cccc(NC(=O)Cn2ncc(SCC(N)=O)c(Cl)c2=O)c1C`, the cytotoxicity at 10 µM is -15.7%. On to `CN(C)CCOCc1cncc2c1CCN(C(=O)c1cscn1)C2`, for which the cytotoxicity at 10 µM is -102%. As for `C[S+]([O-])c1ccc(NC(=O)CC2=CCCCC2)cc1` (stereo unspecified), the figure is 0.304%; as for `CCn1c(CC2CCN(S(=O)(=O)N3CCCCC3)CC2)nn(C)c1=O`, 1.58%. As for `Cn1cc(S(=O)(=O)NCC2CCN(C(=O)c3ccoc3)CC2)cn1`, the figure is -3.82%; as for `CN(C)c1nc2c(c(=O)[nH]1)CCN(C(=O)C1CCCO1)C2` (stereo unspecified), -43.3%; as for `CC(C)c1ccc(OCCNC(=O)N2CCS(=O)(=O)CC2)cc1`, -5.54%. With `CC(Cc1cnccn1)NC(=O)COc1ccc(F)cc1F` (stereo unspecified), the cytotoxicity at 10 µM was -44.4%.

For the compound `Cn1cc(C(=O)Nc2cccc(-c3ccc4c(c3)CCO4)n2)ccc1=O`, the cytotoxicity at 10 µM is 3.72%. The same measure for `COCC(=O)N1CCCC2(CCN(c3cncnc3)C2=O)C1` (stereo unspecified): -72.5%; for `COc1ccc(CC2CCCN2CCCC#N)cc1` (stereo unspecified): -54.7%; for `CN(Cc1noc(C(C)(C)C)n1)Cc1ccccc1N1CCCC1`: -1.78%. As for `NC(=O)N1CC[C@H](O)[C@@H]1Cc1cccnc1`, the figure is 1.72%; as for `CC(C)c1nccn1CCCNC(=O)c1ccc(-c2cnn(C)c2)nc1`, -9.36%.

Consider `COc1c(C2CCCN2Cc2nnc(C3CC3)n2C)c(C)nn1C` (stereo unspecified), for which the cytotoxicity at 10 µM was 7.06%. Take `Cc1cc(C(O)CCNC(=O)COc2ccccc2C)c(C)o1` (stereo unspecified): the cytotoxicity at 10 µM stood at 2.86%. Consider `Cc1cnn(C2CN(CC(O)COc3ccc(C#N)cc3)C2)c1` (stereo unspecified), for which the cytotoxicity at 10 µM was determined as 1.81%. The same measure for `CCC(Oc1ccc(N(C)S(C)(=O)=O)cc1)C(=O)NC` (stereo unspecified): 0.0646%; for `Cc1c(CS(C)(=O)=O)cccc1NCCCC1CCCC1`: 17.5%. As for `CC(=O)c1ccc(N2CCCC(CO)(CCc3ccccc3)C2)nc1` (stereo unspecified), the figure is 1.2%; as for `Cn1ncc(Cl)c1C(=O)N1CCc2nc3sccc3c(=O)n2CC1`, -26.7%; as for `Cn1cnnc1C1CCCN(C(=O)NCCOc2ccccc2)C1` (stereo unspecified), 7.48%. As for `COCCCN(Cc1ccncc1)C(=O)CSc1ccc(F)cc1`, the figure is 0.807%; as for `CNC(=O)[C@@H]1CCO[C@@H]2CCN(C3CCOCC3)C[C@@H]21`, 6.67%. Turning to `CC(C)c1nnc2ccc(N3CCC(C(=O)Nc4nccs4)CC3)nn12`, the cytotoxicity at 10 µM amounted to 42.6%. In the case of `Cc1ccccc1S(=O)(=O)NC(=O)CSc1ccc2c(c1)OCCO2`, the cytotoxicity at 10 µM is -1.85%. The same measure for `Cc1cnn(C2CCCN(C(=O)c3cn(-c4ccccc4)nc3C)C2)c1` (stereo unspecified): -5.46%. As for `O=C(NCCO)c1coc(CN2CCN(c3ccccc3F)CC2)n1`, the figure is -11.2%. Turning to `CS(=O)(=O)NCC1(c2ccccc2Br)CC1`, the cytotoxicity at 10 µM is -5.51%. The same measure for `O=C(C[C@@H]1COC[C@H]2CN(Cc3ccsc3)C[C@@H]12)N1CCCC1`: 1.64%. As for `COCCCNC(=O)c1c(C)noc1C(C)C`, the figure is -28.2%.

As for `COCCN1CCO[C@H]2CCN(C(=O)c3ccnnc3)CC[C@@H]21`, the cytotoxicity at 10 µM stood at 0.196%.

As for `COCC1CCN(S(=O)(=O)NCC2COc3ccccc3C2)CC1` (stereo unspecified), the cytotoxicity at 10 µM was 7.64%.

Take `CNC(=O)c1cnc(/C=C/c2ccc(OC)c(O)c2)s1`: the cytotoxicity at 10 µM is -11.1%.

Take `Cc1nc(N(C)C)nc(C)c1NS(=O)(=O)c1ccccc1Cl`: the cytotoxicity at 10 µM came out at 4.22%. Take `COc1cccc2cc(CNCc3ccnc(N(C)C)c3)oc12`: the cytotoxicity at 10 µM is -6.87%. Regarding `Cn1c(Cn2ccnc2)nnc1C1CCCN(C2CCCCC2)C1` (stereo unspecified), the cytotoxicity at 10 µM was -13.2%. The same measure for `Cc1c(F)cccc1S(=O)(=O)NCCN`: 1.99%; for `Cn1cc(CN2CC[C@H]3OCC[C@@H](C(=O)NC4CCCC4)[C@@H]3C2)cn1`: 0.835%.

Turning to `O=C(Cc1c(F)cccc1Cl)Nc1cc(N2CCOCC2)ncn1`, the cytotoxicity at 10 µM came to 3.36%.
